Assay results: ChEMBL document CHEMBL4689842, “EUbOPEN Chemogenomics Library wave 1” (2021)
Values joined by “and” are separate entries in the source; they are usually repeats but may differ in a detail not shown here. Equal values may be shown once.

Tested on: Fibroblast
Assay: Multiplex assay against human fibroblast
Format: toxicity, cell-based
In short: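 Per cents of healthy-nucleus cells form the tubulin, mitochondrial-mass and membrane-permeability phenotype values. Live cells were stained at seeding with Hoechst33342, BioTracker Green Microtubule Cytoskeleton Dye, MitoTracker Red and Annexin V Alexa Fluor 680. After compound addition they were imaged on a CQ1 microscope at 37°C and 5% CO2, and CellPathfinder machine-learning gating split them into Hoechst high-intensity objects or normal cells, normal cells into healthy, pyknosed or fragmented nuclei, and pyknosed cells into mitotic or apoptotic.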

[1] = 12 h, 1 µM, compound concentration 1 uM, replicate 1
[2] = 12 h, 1 µM, compound concentration 1 uM, replicate 2
[3] = 12 h, 10 µM, compound concentration 10 uM, replicate 1
[4] = 12 h, 10 µM, compound concentration 10 uM, replicate 2
[5] = 24 h, 1 µM, compound concentration 1 uM, replicate 1
[6] = 24 h, 1 µM, compound concentration 1 uM, replicate 2
[7] = 24 h, 10 µM, compound concentration 10 uM, replicate 1
[8] = 24 h, 10 µM, compound concentration 10 uM, replicate 2
[9] = 48 h, 1 µM, compound concentration 1 uM, replicate 1
[10] = 48 h, 1 µM, compound concentration 1 uM, replicate 2
[11] = 48 h, 10 µM, compound concentration 10 uM, replicate 1
[12] = 48 h, 10 µM, compound concentration 10 uM, replicate 2

## Cc1c(-c2ccc(O)cc2)n(Cc2ccc(OCCN3CCCCCC3)cc2)c2ccc(O)cc12 [BAZEDOXIFENE]
[1]
  Population Apoptotic (%): 69%
  Population Fragmented Nuclei (%): 27%
  Population Healthy Nuclei (%): 33%
  Population Hoechst High Intensity Objects (%): 13%
  Population Membrane Permeable-Phenotype (%): 16%
  Population Mitochondria Different-Phenotype (%): 19%
  Population Mitotic Cells (%): 30%
  Population Normal (%): 86%
  Population Pyknosed Nuclei (%): 39%
  Population Tubulin-Different-Phenotype (%): 58%
  Total Cell Count: 106
[2]
  Population Apoptotic (%): 0%
  Population Fragmented Nuclei (%): 13%
  Population Healthy Nuclei (%): 81%
  Population Hoechst High Intensity Objects (%): 10%
  Population Membrane Permeable-Phenotype (%): 5%
  Population Mitochondria Different-Phenotype (%): 20%
  Population Mitotic Cells (%): 100%
  Population Normal (%): 89%
  Population Pyknosed Nuclei (%): 4%
  Population Tubulin-Different-Phenotype (%): 17%
  Total Cell Count: 48
[3]
  Population Apoptotic (%): 72%
  Population Fragmented Nuclei (%): 27%
  Population Healthy Nuclei (%): 36%
  Population Hoechst High Intensity Objects (%): 26%
  Population Membrane Permeable-Phenotype (%): 12%
  Population Mitochondria Different-Phenotype (%): 35%
  Population Mitotic Cells (%): 27%
  Population Normal (%): 73%
  Population Pyknosed Nuclei (%): 36%
  Population Tubulin-Different-Phenotype (%): 85%
  Total Cell Count: 149
[4]
  Population Apoptotic (%): 60%
  Population Fragmented Nuclei (%): 7%
  Population Healthy Nuclei (%): 56%
  Population Hoechst High Intensity Objects (%): 2%
  Population Membrane Permeable-Phenotype (%): 26%
  Population Mitochondria Different-Phenotype (%): 100%
  Population Mitotic Cells (%): 40%
  Population Normal (%): 97%
  Population Tubulin-Different-Phenotype (%): 100%
  Total Cell Count: 42
[5]
  Population Apoptotic (%): 80%
  Population Fragmented Nuclei (%): 27%
  Population Healthy Nuclei (%): 49%
  Population Hoechst High Intensity Objects (%): 14%
  Population Membrane Permeable-Phenotype (%): 22%
  Population Mitochondria Different-Phenotype (%): 8%
  Population Mitotic Cells (%): 19%
  Population Normal (%): 85%
  Population Pyknosed Nuclei (%): 23%
  Population Tubulin-Different-Phenotype (%): 46%
  Total Cell Count: 106
[6]
  Population Apoptotic (%): 11%
  Population Fragmented Nuclei (%): 8%
  Population Healthy Nuclei (%): 75%
  Population Hoechst High Intensity Objects (%): 3%
  Population Membrane Permeable-Phenotype (%): 2%
  Population Mitochondria Different-Phenotype (%): 6%
  Population Mitotic Cells (%): 88%
  Population Normal (%): 96%
  Population Pyknosed Nuclei (%): 15%
  Population Tubulin-Different-Phenotype (%): 15%
  Total Cell Count: 60
[7]
  Population Apoptotic (%): 62%
  Population Fragmented Nuclei (%): 20%
  Population Healthy Nuclei (%): 37%
  Population Hoechst High Intensity Objects (%): 23%
  Population Membrane Permeable-Phenotype (%): 12%
  Population Mitochondria Different-Phenotype (%): 71%
  Population Mitotic Cells (%): 37%
  Population Normal (%): 76%
  Population Pyknosed Nuclei (%): 41%
  Population Tubulin-Different-Phenotype (%): 84%
  Total Cell Count: 134
[8]
  Population Apoptotic (%): 68%
  Population Fragmented Nuclei (%): 22%
  Population Healthy Nuclei (%): 30%
  Population Hoechst High Intensity Objects (%): 20%
  Population Membrane Permeable-Phenotype (%): 75%
  Population Mitochondria Different-Phenotype (%): 100%
  Population Mitotic Cells (%): 31%
  Population Normal (%): 80%
  Population Pyknosed Nuclei (%): 47%
  Population Tubulin-Different-Phenotype (%): 100%
  Total Cell Count: 50
[9]
  Population Apoptotic (%): 50%
  Population Fragmented Nuclei (%): 42%
  Population Healthy Nuclei (%): 51%
  Population Hoechst High Intensity Objects (%): 14%
  Population Membrane Permeable-Phenotype (%): 26%
  Population Mitochondria Different-Phenotype (%): 4%
  Population Mitotic Cells (%): 50%
  Population Normal (%): 85%
  Population Pyknosed Nuclei (%): 6%
  Population Tubulin-Different-Phenotype (%): 44%
  Total Cell Count: 115
[10]
  Population Apoptotic (%): 75%
  Population Fragmented Nuclei (%): 27%
  Population Healthy Nuclei (%): 68%
  Population Hoechst High Intensity Objects (%): 16%
  Population Membrane Permeable-Phenotype (%): 15%
  Population Mitochondria Different-Phenotype (%): 1%
  Population Mitotic Cells (%): 25%
  Population Normal (%): 83%
  Population Pyknosed Nuclei (%): 3%
  Population Tubulin-Different-Phenotype (%): 46%
  Total Cell Count: 123
[11]
  Population Apoptotic (%): 85%
  Population Fragmented Nuclei (%): 39%
  Population Healthy Nuclei (%): 29%
  Population Hoechst High Intensity Objects (%): 18%
  Population Membrane Permeable-Phenotype (%): 33%
  Population Mitochondria Different-Phenotype (%): 55%
  Population Mitotic Cells (%): 14%
  Population Normal (%): 81%
  Population Pyknosed Nuclei (%): 30%
  Population Tubulin-Different-Phenotype (%): 81%
  Total Cell Count: 112
[12]
  Population Apoptotic (%): 83%
  Population Fragmented Nuclei (%): 42%
  Population Healthy Nuclei (%): 37%
  Population Hoechst High Intensity Objects (%): 35%
  Population Membrane Permeable-Phenotype (%): 21%
  Population Mitochondria Different-Phenotype (%): 47%
  Population Mitotic Cells (%): 16%
  Population Normal (%): 64%
  Population Pyknosed Nuclei (%): 19%
  Population Tubulin-Different-Phenotype (%): 65%
  Total Cell Count: 95

## O=C(NCCN1CCOCC1)c1ccc2c(c1)C(=O)c1ccc(Nc3ccc(F)c(NC(=O)c4ccccc4)c3)cc1CC2 [FS-694]
[3]
  Population Apoptotic (%): 65% and 38%
  Population Fragmented Nuclei (%): 35% and 51%
  Population Healthy Nuclei (%): 49% and 32%
  Population Mitotic Cells (%): 34% and 61%
  Population Normal (%): 81% and 29%
  Population Pyknosed Nuclei (%): 14%
  Population Tubulin-Different-Phenotype (%): 20% and 24%
  Total Cell Count: 371 and 970
[4]
  Population Apoptotic (%): 72% and 68%
  Population Fragmented Nuclei (%): 57%
  Population Healthy Nuclei (%): 27% and 29%
  Population Hoechst High Intensity Objects (%): 44% and 82%
  Population Membrane Permeable-Phenotype (%): 21% and 20%
  Population Mitochondria Different-Phenotype (%): 15% and 0%
  Population Mitotic Cells (%): 27% and 31%
  Population Pyknosed Nuclei (%): 15% and 13%
[7]
  Population Apoptotic (%): 44% and 59%
  Population Fragmented Nuclei (%): 50% and 35%
  Population Healthy Nuclei (%): 36% and 50%
  Population Membrane Permeable-Phenotype (%): 8%
  Population Mitochondria Different-Phenotype (%): 13% and 7%
  Population Mitotic Cells (%): 55% and 40%
  Population Normal (%): 34% and 80%
  Population Pyknosed Nuclei (%): 13% and 14%
  Population Tubulin-Different-Phenotype (%): 25% and 24%
  Total Cell Count: 927 and 391
[8]
  Population Apoptotic (%): 80% and 55%
  Population Fragmented Nuclei (%): 43% and 57%
  Population Healthy Nuclei (%): 40% and 27%
  Population Hoechst High Intensity Objects (%): 50% and 77%
  Population Membrane Permeable-Phenotype (%): 16% and 15%
  Population Mitochondria Different-Phenotype (%): 20% and 0%
  Population Mitotic Cells (%): 20% and 44%
  Population Normal (%): 50% and 22%
  Population Pyknosed Nuclei (%): 16% and 15%
  Population Tubulin-Different-Phenotype (%): 20% and 9%
